OXTR agonist – human OXTR agonists, primary screen, fluorescence, CHO-OTR cells, Fluo-8 calcium | Oxytocin receptor (Homo sapiens), P30559 | Fluo-8 calcium fluorescence; normalized: DMSO 0%, oxytocin 100% | activation, % at 3 µM | 320,000 compounds, 0.32% hits | AID 2435, 2010;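 active = activation above the mean of all tested compounds plus 3 SD, cutoff set per screening run, cut at about 20% in these data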;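 note: peak over basal fluorescence ratio from a 100 s FLIPR kinetic read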
TAAR1 ag – human TAAR1 agonists, primary screen, Fluo-8 calcium fluorescence, CHO RD-HGA16 cells; Trace amine-associated receptor 1 (Homo sapiens), Q96RJ0; vehicle wells 0%, saturating PEA agonist 100%; activation, % at 3 µM; 360,000 compounds, 0.99% hits; AID 624467, 2012;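 active = activation above the mean activation of all test compounds in the run plus 3 SD, cut at about 38% in these data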
Target sequence (Q96RJ0 whole entry, looked up): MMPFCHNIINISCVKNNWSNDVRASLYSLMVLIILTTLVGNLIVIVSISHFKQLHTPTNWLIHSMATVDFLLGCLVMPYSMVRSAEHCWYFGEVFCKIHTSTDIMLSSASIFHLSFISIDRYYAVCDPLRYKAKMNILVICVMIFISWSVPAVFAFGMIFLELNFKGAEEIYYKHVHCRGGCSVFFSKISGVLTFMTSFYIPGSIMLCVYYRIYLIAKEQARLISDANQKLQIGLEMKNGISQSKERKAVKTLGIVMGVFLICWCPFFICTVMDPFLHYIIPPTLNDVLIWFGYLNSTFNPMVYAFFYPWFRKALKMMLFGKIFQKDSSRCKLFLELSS
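Signal – calcium-sensitive Fluo-8 signal, excitation 470-495, emission 515-575 nm · System – RD-HGA16 (CHO) cells co-expressing Gα16 and hTAAR1 · Incubation – 17-24 h seeding, 75 min 37 °C dye, 30 min RT · Compound dosing – 3 µM single concentration · Repeats – no replicates (n 1)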
V1R ag counter – agonists of human V1a receptor, primary screen, counter-screen for OXTR agonist project, fluorescence, CHO-V1R cells. Fluo-8 calcium fluorescence, agonist mode; 0% DMSO, 100% 3 nM vasopressin. AID 2797, 2010. 320,000 compounds, 0.25% hits. activation, % at 3 µM. Vasopressin V1a receptor (Homo sapiens), P37288;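 active = activation above the mean activation of all tested compounds plus 3 SD, per screening run, cut at about 20% in these data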;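 note: signal is peak over basal fluorescence ratio across a 100 second FLIPR read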
Target sequence (P37288 whole entry, looked up): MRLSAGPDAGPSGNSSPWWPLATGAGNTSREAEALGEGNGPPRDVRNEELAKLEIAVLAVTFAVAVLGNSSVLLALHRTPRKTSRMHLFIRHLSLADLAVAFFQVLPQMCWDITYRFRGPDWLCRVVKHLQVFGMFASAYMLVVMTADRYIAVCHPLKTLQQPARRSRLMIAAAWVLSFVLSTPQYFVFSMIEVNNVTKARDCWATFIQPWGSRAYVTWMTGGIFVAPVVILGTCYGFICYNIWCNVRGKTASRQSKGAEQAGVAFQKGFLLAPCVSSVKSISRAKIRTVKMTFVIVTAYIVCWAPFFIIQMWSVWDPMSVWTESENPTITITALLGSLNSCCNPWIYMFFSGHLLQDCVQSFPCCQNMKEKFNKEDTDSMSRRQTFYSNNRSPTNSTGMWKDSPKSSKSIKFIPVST
OXTR potentiator – human OXTR potentiators, primary screen, fluorescence, CHO-OTR cells, Fluo-8 calcium; Oxytocin receptor (Homo sapiens), P30559; Fluo-8 calcium fluorescence, potentiator mode; 0% = oxytocin EC15, 100% = EC100; activation, % at 3 µM; 320,000 compounds, 0.061% hits; AID 2445, 2010;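 active = activation above that plate's cutoff, the mean activation of tested compounds plus 3 SD, cut at about 6.6% in these data, passing the limit was not always enough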
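Assay system: CHO-OTR cells, human receptor / Also added: oxytocin at about EC15, sub-maximal agonist stimulus / Dosing: single dose, 3.0 µM nominal final compound concentration / Incubation: 6 min pre-incubation, 100 s read / Technique: Fluo-8 calcium dye fluorescence / Read-out: % activation vs EC15 and EC100 oxytocin / Benchmarks: EC15 oxytocin low, 75 nM oxytocin high / Replicates: singlicate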
TAAR1 antagonist – human TAAR1 antagonists, primary screen, Fluo-8 calcium fluorescence, CHO RD-HGA16 cells | inhibition, % at 3 µM | 360,000 compounds, 1.5% hits | antagonist | Trace amine-associated receptor 1 (Homo sapiens), Q96RJ0;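 active = inhibition above a per-plate cutoff, the mean inhibition of test compounds on that plate plus 3 SD, cut at about 49% in these data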
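System: CHO RD-HGA16 cells bearing hTAAR1. Reagent: EC80 β-phenethylamine stimulus. Schedule: seeding 17-24 h prior, 75-min 37 °C, 30-min RT dye loading. Signal: Fluo-8 intracellular calcium dye fluorescence, real-time kinetic reads. Read-out: % inhibition from peak post-agonist over basal fluorescence ratio. Benchmarks: vehicle wells and EC80 agonist wells. Replicates: n of 1.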
Each line names hits and unclear results; the compound was inactive in the other large screens. An excerpt weighted towards active compounds, which were near 2.3% of everything screened.

O=C(CN1CCOCC1)Nc1nc(-c2ccc3c(c2)CCN3S(=O)(=O)c2ccccc2)cs1	TAAR1 antagonist 53
COc1cccc(N(C(=O)c2ccco2)c2nc(-c3sc(NC(=O)c4ccco4)nc3C)cs2)c1	TAAR1 antagonist 51
CN(C)CCOc1ccc(C(C)(C)c2ccccc2)cc1	none
CN(C)/C=C/C(=O)c1ccc(Oc2ncccn2)cc1	none
C=CCN=C1NC(c2cccc(Cl)c2)C(C(=O)OC)=C(C)N1C (centres undefined)	none (no result: OXTR agonist, V1R ag counter, OXTR potentiator)
CCN1C(N(C)CCc2c[nH]c3ccccc23)=N[C@@H](c2cccc(C(F)(F)F)c2)C(C(=O)OC)=C1C	OXTR agonist 23 (no result: TAAR1 ag, TAAR1 antagonist)
COc1cccc(-c2cnc3c(NC(C)=O)cc(-c4ccccc4OC)cn23)c1	TAAR1 antagonist 57 (no result: OXTR agonist, V1R ag counter, OXTR potentiator)
CN(C)Cc1c(C(=O)N/N=C/C=C/c2ccccc2)nnn1-c1nonc1N	none
CCOC(=O)c1c(NC(=O)COC(=O)CCNS(=O)(=O)c2ccccc2)sc(C(=O)N(C)C)c1C	none (no result: OXTR agonist, V1R ag counter, OXTR potentiator)
Cc1onc(-c2ccccc2)c1C(=O)Nc1nc(-c2ccc(F)c(F)c2)cs1	TAAR1 ag 39
COc1ccc(C(O)c2nc(-c3ccc(OC)c(OC)c3)cs2)cc1 (centres undefined)	none (no result: OXTR agonist, V1R ag counter, OXTR potentiator)
O=C(COc1ccc(S(=O)(=O)N2CCCCC2)cc1)Nc1ccccc1F	none
O=C(NCCN1C(=O)S/C(=C\c2ccc(Cl)cc2)C1=O)c1ccc(F)c(S(=O)(=O)N2CCOCC2)c1	none
COc1cccc(NC(=O)c2cc(-c3ccco3)nc3ccccc23)c1	none
Cc1ccc(C(=O)N2N=C(c3ccc(NS(C)(=O)=O)cc3)CC2c2cccs2)cc1 (centres undefined)	none
Cc1nn(-c2ccccc2)c2c1C(O)n1c(nc3ccccc31)S2 (centres undefined)	TAAR1 antagonist 50.3
CC12CCC(=O)C=C1CCC1C2CCC2(C)C(c3csc(N)n3)CCC12 (centres undefined)	TAAR1 antagonist 51 (no result: OXTR agonist, V1R ag counter, OXTR potentiator)
N=c1c2c(-c3ccccc3)c(-c3ccccc3)n(Cc3ccco3)c2ncn1CCCn1ccnc1	none
Cc1cc(OCc2cc(C(=O)N3CCN(CC4CC4)CC3)no2)cc(C)c1Cl	none
C#CCN1CC(COc2ccccc2)Oc2cccc(Oc3ccc(SC)c(C)c3)c2S1(=O)=O (centres undefined)	none (no result: OXTR agonist, V1R ag counter, OXTR potentiator)
CCn1c(N2CCN(S(=O)(=O)c3ccc(F)cc3)CC2)nc2ccccc21	none
COc1cccc(-c2cnc3c(NC(C)=O)cc(-c4cc(OC)c(OC)c(OC)c4)cn23)c1	TAAR1 antagonist 51 (no result: OXTR agonist, V1R ag counter, OXTR potentiator)
O=C1c2ccccc2C(=O)N1Cc1cc(-c2ccc(Cl)cc2)no1	TAAR1 antagonist 49
CCCCN(CCCC)C(=O)C1CC=CCC1C(=O)O (centres undefined)	none
CCOC(=O)Cc1csc(NC(=O)CSc2ncnc3c2cnn3-c2ccc(OC)cc2)n1	TAAR1 antagonist 50.0
O=C(CSCC(=O)N1CCCCC1)Nc1nc(-c2ccc(Cl)s2)cs1	TAAR1 antagonist 54.5
O=C(NCc1cccc(C(F)(F)F)c1)c1cccc2c1C(=O)c1ccc(N3CCC(Cc4ccccc4)CC3)cc1S2(=O)=O	OXTR agonist 23, V1R ag counter 24 (no result: TAAR1 ag, TAAR1 antagonist)
COc1cccc(C2c3[nH]c4ccccc4c3C[C@H]3C(=O)N(c4ccccc4C(=O)N4CCC(C(=O)O)CC4)C(=O)N23)c1 (some centres undefined)	none
Cc1cccc(OCC(=O)Nc2ccc(N3CCN(C(=O)c4ccco4)CC3)cc2)c1	TAAR1 antagonist 56
O=C(/C=C/c1ccccc1)NC(=S)Nc1ccc(N2CCOCC2)cc1	TAAR1 antagonist 53.7
O=C(O)CCc1ccc(S(=O)(=O)NCCc2ccccc2)cc1	TAAR1 ag 37
CN1CCN(c2nc3c(c(=O)n(C)c(=O)n3C)n2Cc2cccc3ccccc23)CC1	none
COc1cc(/C=C2\SC(=S)N(c3cccnc3)C2=O)ccc1O	OXTR agonist 24, V1R ag counter 26
COc1cc(/C=C2\SC(=S)N(Nc3ncc(C(F)(F)F)cc3Cl)C2=O)ccc1O	OXTR agonist 24, TAAR1 ag 52, V1R ag counter 39, TAAR1 antagonist 66
O=c1cc(O)cc2n1CCC2	none (no result: OXTR agonist, V1R ag counter, OXTR potentiator)
CCCCOc1ccc(S(=O)(=O)NC(=O)C2(C)CCN2C(=O)c2c(C)noc2C)cc1 (centres undefined)	none (no result: OXTR agonist, V1R ag counter, OXTR potentiator)
O=C(c1nc[nH]c1C(=O)N1CCc2ccccc2C1)N1CCc2ccccc2C1	TAAR1 ag 37.9
Cc1ccsc1C(=O)NNC(=O)COc1ccccc1Cl	none
c1ccc(-c2nc(-n3nc4ccccc4n3)nc3ccccc23)cc1	TAAR1 antagonist 65
Cc1ccc(CNC(=O)COC(=O)c2ccc(S(=O)(=O)NCc3ccco3)cc2)cc1	none
CC1CCCN(C(=O)c2cccc(S(=O)(=O)NCc3ccccc3)c2)C1 (centres undefined)	none (no result: OXTR agonist, V1R ag counter, OXTR potentiator)
CSc1cccc(NC(=O)CC(C)n2ccnc2)c1 (centres undefined)	none
Cc1ccc2nc(/C(C#N)=C/c3ccc(-c4ccccc4C(=O)O)o3)[nH]c2c1	OXTR agonist 39, V1R ag counter 27
CN1C2CCC1/C(=C/c1cccn1C)C(=O)/C2=C\c1cccn1C	OXTR agonist 45, V1R ag counter 45
O=C(NCc1ccco1)c1cccc2c1C(=O)c1ccc(N3CCCC3)cc1S2(=O)=O	TAAR1 antagonist 53
O=C(COc1ccc(Nc2ccccc2)cc1)OCC(=O)N1CCCCC1	none
CCOc1cc(/C=C2/SC(=S)N(Cc3ccccc3)C2=O)ccc1O	OXTR agonist 26, V1R ag counter 37
COc1cccc(CNC(=O)COC(=O)c2cccc(S(=O)(=O)N3CCCC3)c2)c1	none (no result: OXTR agonist, V1R ag counter, OXTR potentiator)
COc1ccc2c(C#CCCO)c(-c3ccc(S(C)(=O)=O)cc3)sc2c1	TAAR1 antagonist 62
CCOc1ccc(C(=O)NCC(=O)OCC(=O)N2CCCC2)cc1	none
O=c1[nH]c(CN2CCc3ccccc3C2)nc2ccccc12	none
COc1ccccc1N(C)S(=O)(=O)c1ccc(C(=O)NCC2CCCCC2)cc1	TAAR1 antagonist 53
CCCCn1c(SCC(=O)Nc2oc(C)c3c(C)n[nH]c(=O)c23)nc2cc(S(N)(=O)=O)ccc21	none
CCOC(=O)c1[nH]c(COC(=O)CCCOc2ccccc2)c(C(=O)OCC)c1C	none (no result: TAAR1 ag, TAAR1 antagonist)
CC(C)C[C@H]1CNC(=S)N1C[C@H]1CCCN1C[C@H](Cc1ccc(O)cc1)N1C[C@H](Cc2ccc(O)cc2)N(CC2CCCCCC2)C1=S	none (no result: OXTR agonist, V1R ag counter, OXTR potentiator)

Screening data as filed in PubChem.
